Source: article PMC2744100 (Journal of medicinal chemistry, 2009)
Where two headings read alike, the source gives them in different places.

How the values were obtained:
[1] = molecular target: T1, TCCYP51 (Trypanosoma cruzi, UniProt Q7Z1V1); conditions: read-out: Kd of enzyme/substrate complex formation; preferred substrate; cited from earlier work
[2] = molecular target: T1, TCCYP51; assay: Spectral titration of TCCYP51; type: binding; conditions: ligand-free maximum 417 nm
[3] = test system: TC trypomastigotes and amastigotes; assay: Growth inhibition assay in TC cells; type: cell-based, Trypanosoma cruzi; conditions: for Effect on parasites in cardiomyocytes at 20 μM: 20 μM compound; for Antiparasitic effect in both human forms of TC: pre-treatment of trypomastigotes, 1–50 μM
Outline: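 Trypomastigotes (10^6) pre-exposed 30 min to test compound in DMSO (1–50 μM) or DMSO alone. Then added in triplicate to rat cardiomyocyte monolayers, 10 parasites/cell, for 2 h. Unbound parasites were removed and cultures kept 72 h in DMEM + 10% FBS. T. cruzi per 200 cells and % infection were counted microscopically on Giemsa stain. Mean ± SD; Student t test versus DMSO.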

[4] = molecular target: T1, TCCYP51; assay: ESI-MS analysis of non-covalent interactions in TCCYP51; type: binding; conditions: ESI-mass spectrometry, 20-HCl 100 μM
[5] = test system: TC epimastigotes; assay: TC cellular sterol analysis; type: cell-based, Trypanosoma cruzi; conditions: 50 μM, TLC
[6] = molecular target: T1, TCCYP51; type: biochemical; conditions: reconstituted enzyme reaction
[7] = test system: rat cardiomyocyte monolayers; assay: Effect on cardiomyocyte monolayers in the growth inhibition assay; type: cell-based; conditions: concentrations higher than 10 μM
[8] = test system: TC epimastigotes; conditions: 1 μM; cited from earlier work
[9] = test system: TC cells; conditions: published values; cited from earlier work

T1 sequence (Q7Z1V1 whole entry): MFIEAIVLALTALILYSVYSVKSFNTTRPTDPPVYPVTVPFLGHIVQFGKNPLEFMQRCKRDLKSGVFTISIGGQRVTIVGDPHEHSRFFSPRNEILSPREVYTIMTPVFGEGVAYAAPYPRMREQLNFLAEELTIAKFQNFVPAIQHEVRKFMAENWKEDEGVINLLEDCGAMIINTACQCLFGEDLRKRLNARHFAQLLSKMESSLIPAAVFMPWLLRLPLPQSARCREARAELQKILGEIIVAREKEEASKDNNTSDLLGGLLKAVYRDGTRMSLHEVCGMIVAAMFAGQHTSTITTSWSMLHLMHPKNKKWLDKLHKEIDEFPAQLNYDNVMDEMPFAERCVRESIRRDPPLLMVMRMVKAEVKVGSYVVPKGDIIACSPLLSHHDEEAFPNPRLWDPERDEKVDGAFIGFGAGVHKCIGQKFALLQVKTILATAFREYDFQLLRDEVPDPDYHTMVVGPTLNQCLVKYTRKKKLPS

Compound: C=C(CC[C@@H](C)[C@H]1CC[C@@]2(C)C3=C(CC[C@]12C)[C@@]1(C)CC[C@H](O)C(C)(C)[C@@H]1CC3)C(C)C [24-methylenedihydrolanosterol]
- Kd [1]: ~1000 nM

Compound: CCC(C(=O)Nc1ccncc1)c1ccccc1 (centres unmarked) [Compound 5, 2-phenyl-N-pyridin-4-ylbutanamide]
- Spectral Response in TCCYP51, Soret band maximum [2]: 422 nm

Compound: O=C(Nc1ccncc1)C1c2ccccc2Oc2ccccc21 [Compound 7]
- Spectral Response in TCCYP51, Soret band maximum [2]: 422 nm

Compound: CC1CCC(C(=O)NC(Cc2c[nH]c3ccccc23)C(=O)Nc2ccncc2)CC1 (centres unmarked) [Compound 9]
- Effect on parasites in cardiomyocytes at 20 μM ([3]; 72 h): practically eliminated from cardiomyocytes
- Antiparasitic effect in both human forms of TC [3]: clear dose-dependent antiparasitic effect
- Spectral Response in TCCYP51, Soret band maximum [2]: 422 nm

Compound: COc1ccc2c(c1)c(CC(=O)Nc1cccnc1)c(C)n2C(=O)c1ccc(Cl)cc1 [Compound 12]
- Spectral Response in TCCYP51, Soret band maximum [2]: 422 nm

Compound: COc1ccc2c(c1)c(CC(=O)NCc1ccccn1)c(C)n2C(=O)c1ccc(Cl)cc1 [Compound 13]
- Effect on parasites in cardiomyocytes at 20 μM ([3]; 72 h): practically eliminated from cardiomyocytes
- Antiparasitic effect in both human forms of TC [3]: clear dose-dependent antiparasitic effect
- Spectral Response in TCCYP51, Soret band maximum [2]: 418 nm

Compound: COc1ccc2c(c1)c(CC(=O)NCc1ccncc1)c(C)n2C(=O)c1ccc(Cl)cc1 [Compound 14]
- Spectral Response in TCCYP51, Soret band maximum [2]: 422 nm

Compound: COc1ccc2c(c1)c(CC(=O)NC(C)c1ccncc1)c(C)n2C(=O)c1ccc(Cl)cc1 (centres unmarked) [Compound 15]
- Spectral Response in TCCYP51, Soret band maximum [2]: 422 nm

Compound: COc1ccc2c(c1)c(CC(=O)Nc1ccccn1)c(C)n2C(=O)c1ccc(Cl)cc1 [Compound 16]
- Spectral Response in TCCYP51, Soret band maximum [2]: 416 nm

Compound: COc1ccc2c(c1)c(CC(=O)Nc1ncccn1)c(C)n2C(=O)c1ccc(Cl)cc1 [Compound 17]
- Spectral Response in TCCYP51, Soret band maximum [2]: 417 nm

Compound: COc1ccc2c(c1)c(CC(=O)NCc1ccc(Cl)nc1)c(C)n2C(=O)c1ccc(Cl)cc1 [Compound 18]
- Effect on parasites in cardiomyocytes at 20 μM ([3]; 72 h): practically eliminated from cardiomyocytes
- Antiparasitic effect in both human forms of TC [3]: clear dose-dependent antiparasitic effect
- Spectral Response in TCCYP51, Soret band maximum [2]: 420 nm

Compound: COc1ccc2c(c1)c(CC(=O)NCc1ccc(C(F)(F)F)nc1)c(C)n2C(=O)c1ccc(Cl)cc1 [Compound 19]
- Spectral Response in TCCYP51, Soret band maximum [2]: 420 nm

Compound: COc1ccc2c(c1)c(CC(=O)NCCc1cccnc1)c(C)n2C(=O)c1ccc(Cl)cc1 [Compound 20]
- Binding stoichiometry to TCCYP51 [4]: simultaneous binding of two inhibitor molecules to the enzyme
- Effect on parasites in cardiomyocytes at 20 μM ([3]; 72 h): practically eliminated from cardiomyocytes
- ED50 (growth inhibition) ([3]; TC amastigotes in cardiomyocytes, 72 h): < 1000 nM
- Antiparasitic effect in both human forms of TC [3]: clear dose-dependent antiparasitic effect
- Effect on TC cellular sterol composition [5]: very similar effect on cellular sterol composition
- Spectral Response in TCCYP51, Soret band maximum [2]: 422 nm

Compound: COc1ccc2c(c1)c(CC(=O)NCCc1cccc(Cl)c1)c(C)n2C(=O)c1ccc(Cl)cc1 [Compound 21]
- Character of TCCYP51 inhibition (reversibility) [6]: functionally irreversible
- Effect on cardiomyocyte monolayers [7]: release cardiomyocyte monolayers at higher concentrations
- Spectral Response in TCCYP51, Soret band maximum [2]: 419 nm

Compound: COc1ccc2c(c1)c(CC(=O)NCC(C)c1ccccc1)c(C)n2C(=O)c1ccc(Cl)cc1 (centres unmarked) [Compound 22]
- Character of TCCYP51 inhibition (reversibility) [6]: functionally irreversible
- Effect on cardiomyocyte monolayers [7]: release cardiomyocyte monolayers at higher concentrations
- Spectral Response in TCCYP51, Soret band maximum [2]: 419 nm

Compound: O=C(NC(Cn1ccnc1)c1ccc(Cl)cc1Cl)c1ccc(-c2nnc(-c3ccccc3)o2)cc1 (centres unmarked) [SDZ-284629, N-(1-(2,4-dichlorophenyl)-2-(1H-imidazol-1-yl)ethyl)-4-(5-phenyl-1,3,4-oxadiazol-2-yl)benzamide]
- Effect on TC cellular sterol composition [8]: the pathway practically stops at the stage of the C14-methylated sterol precursors

Compound: O=C(Cn1ccnc1[N+](=O)[O-])NCc1ccccc1 [benznidazole]
- ED50 in TC cells [9]: 25000 to 50000 nM
